Reference: ChEMBL document CHEMBL1157820, “Vaccinia virus virulence factor N1L is a novel promising target for antiviral therapeutic intervention” (J Med Chem, 2010)
The source made the active and inactive calls. The rule behind the calls is not given here.

Tests used:
HT-1080 = test: Cytotoxicity against human HT1080 cells at >100 uM after 2.5 day by ATP lite assay; format: cell-based; conditions: ht-1080, 60 h
N1L [1] = biological target: T1, N1L (Vaccinia virus, UniProt Q49PX0); test: Displacement of FITC-conjugated BH3-Bak peptide from Vaccinia virus recombinant N1L expressed in Escherichia coli BL21 (DE3) by fluorescence polarization assay; design: species or system Orthopoxvirus vaccinia
T1 sequence (Q49PX0 whole entry): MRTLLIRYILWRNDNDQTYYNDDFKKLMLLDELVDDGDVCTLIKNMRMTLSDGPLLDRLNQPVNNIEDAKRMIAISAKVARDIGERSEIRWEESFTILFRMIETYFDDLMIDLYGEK
Outline: (§1)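 Fluorescence polarization competition: N1L or Bcl-XL incubated with 10 nM BH3-Bak peptide and titrated ligand. Bcl-XL run on the same plate as N1L. N1L tested at several concentrations, none below 500 nM. Normalized polarization vs log ligand fit to a variable-slope dose-response curve for competitive IC50.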

N1L [2] = biological target: T1, N1L; test: Displacement of FITC-conjugated BH3-Bak peptide from 0.5 uM Vaccinia virus recombinant N1L expressed in Escherichia coli BL21 (DE3) by fluorescence polarization assay; design: species or system Orthopoxvirus vaccinia; outline: as §1
N1L [3] = biological target: T1, N1L; test: Displacement of FITC-conjugated BH3-Bak peptide from 1 uM Vaccinia virus recombinant N1L expressed in Escherichia coli BL21 (DE3) by fluorescence polarization assay; design: species or system Orthopoxvirus vaccinia; outline: as §1
[4] = Cytotoxicity against african green monkey CV1 cells at >100 uM after 2.5 day by ATP lite assay; format: cell-based; conditions: chlorocebus aethiops, cv-1, 60 h
[5] = Therapeutic index, ratio of TC50 for african green monkey CV1 cells to EC50 for GFP-expressing Vaccinia virus WR infected in african green monkey CV1 cells; format: cell-based, CV-1; conditions: read-out: TI
[6] = Therapeutic index, ratio of TC50 for human HT1080 cells to EC50 for GFP-expressing Vaccinia virus WR infected in human HT1080 cells; format: cell-based, HT-1080; conditions: read-out: TI
[7] = biological target: Apoptosis regulator Bcl-2 (Homo sapiens, UniProt P10415); test: Displacement of FITC-conjugated BH3-Bim peptide from human recombinant Bcl-2 expressed in Escherichia coli BL21 (DE3) by fluorescence polarization assay
Chain of Apoptosis regulator Bcl-2 (P10415 whole entry, the tested form may be a part): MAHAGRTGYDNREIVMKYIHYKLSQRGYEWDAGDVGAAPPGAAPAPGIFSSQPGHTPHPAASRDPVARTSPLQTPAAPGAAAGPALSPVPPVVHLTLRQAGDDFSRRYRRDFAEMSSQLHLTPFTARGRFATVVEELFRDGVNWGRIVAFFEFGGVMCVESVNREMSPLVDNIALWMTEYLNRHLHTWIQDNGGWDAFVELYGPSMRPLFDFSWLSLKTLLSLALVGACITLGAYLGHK
Outline: (§2)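 Fluorescence polarization competition with 10 nM BH3-Bim peptide against F1L or Bcl-2, run alongside N1L, with titrated ligand and a variable-slope dose-response fit for IC50. F1L construct: residues 35–190 from vaccinia WR as N-terminal GST fusion, expressed in E. coli BL21(DE3) (500 μM IPTG, 20 °C, 18 h), finished on Superdex 200 in 20 mM Tris pH 8.0, 100 mM NaCl.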

N1L (Vaccinia virus) [8] = biological target: N1L (Vaccinia virus) (UniProt Q49PX0); test: Binding affinity to Vaccinia virus recombinant N1L expressed in Escherichia coli BL21 (DE3) assessed as protein melting temperature at 106 uM by differential scanning calorimetry; conditions: Orthopoxvirus vaccinia
Outline: (§3)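 DSC at 1 K/min scan rate under 3.0 atm. Samples in PBS with 1.0 mg/ml (71 μM) N1L, 2 or 5% DMSO, and compound at 71, 106 or 214 μM; DMSO-only reference. Melting temperature and enthalpy of unfolding (area under peak) taken from thermograms.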

[9] = Displacement of FITC-conjugated BH3-Bim peptide from Vaccinia virus N-terminal GST-fused F1L expressed in Escherichia coli BL21 (DE3) by fluorescence polarization assay; design: species or system Orthopoxvirus vaccinia; outline: as §2
N1L (Vaccinia virus) [10] = biological target: N1L (Vaccinia virus) (UniProt Q49PX0); test: Binding affinity to Vaccinia virus recombinant N1L expressed in Escherichia coli BL21 (DE3) assessed as effect on enthalpy of protein unfolding at 106 uM by differential scanning calorimetry; conditions: Orthopoxvirus vaccinia; outline: as §3
Bcl-2-like protein 1 = Bcl-2-like protein 1 (Homo sapiens, UniProt Q07817); test: Displacement of FITC-conjugated BH3-Bak peptide from human recombinant Bcl-XL expressed in Escherichia coli BL21 (DE3) by fluorescence polarization assay; outline: as §1
Chain of Bcl-2-like protein 1 (Q07817 whole entry): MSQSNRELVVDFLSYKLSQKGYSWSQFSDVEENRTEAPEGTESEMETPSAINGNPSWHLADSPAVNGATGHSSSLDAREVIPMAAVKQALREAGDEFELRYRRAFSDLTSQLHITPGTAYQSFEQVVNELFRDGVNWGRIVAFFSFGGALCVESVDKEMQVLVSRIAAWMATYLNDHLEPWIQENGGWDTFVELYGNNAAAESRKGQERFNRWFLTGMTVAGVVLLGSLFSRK

Vaccinia virus [11] = test: Antiviral activity against GFP-expressing Vaccinia virus WR infected in human HT1080 cells after 2.5 days by fluorescence assay; format: functional, organism-based; conditions: Orthopoxvirus vaccinia, HT-1080, 60 h
Vaccinia virus [12] = test: Antiviral activity against GFP-expressing Vaccinia virus WR infected in african green monkey CV1 cells after 2.5 days by fluorescence assay; format: functional, organism-based; conditions: Orthopoxvirus vaccinia, CV-1, 60 h
N1L (Vaccinia virus) [13] = biological target: N1L (Vaccinia virus) (UniProt Q49PX0); test: Binding affinity to Vaccinia virus recombinant N1L expressed in Escherichia coli BL21 (DE3) assessed as protein melting temperature at 214 uM by differential scanning calorimetry; conditions: Orthopoxvirus vaccinia
Outline: (§4)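 Differential scanning calorimetry of recombinant N1L at 1.0 mg/ml (71 μM) in PBS with 2 or 5% DMSO, plus 214 μM compound, against a DMSO-only reference. Scanned at 1 K/min under 3.0 atm. Melting temperature (Tm) is taken from the peak, and enthalpy of unfolding (ΔH) from the area under the DSC peak.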

N1L (Vaccinia virus) [14] = biological target: N1L (Vaccinia virus) (UniProt Q49PX0); test: Binding affinity to Vaccinia virus recombinant N1L expressed in Escherichia coli BL21 (DE3) assessed as effect on enthalpy of protein unfolding at 214 uM by differential scanning calorimetry; conditions: Orthopoxvirus vaccinia; outline: as §4
N1L (Vaccinia virus) [15] = biological target: N1L (Vaccinia virus) (UniProt Q49PX0); test: Destabilizing effect on Vaccinia virus recombinant N1L expressed in Escherichia coli BL21 (DE3) assessed as decrease in equilibrium constant of protein dimerization at 100 uM by analytical ultracentrifugation; conditions: Orthopoxvirus vaccinia
Outline: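 Sedimentation equilibrium AUC of N1L in PBS at 0.45, 0.15 and 0.05 mg/ml, with 2% DMSO and compound at 50–100 μM. Spun at 20,000 rpm, 20 °C, 24 h. Data fit to a monomer–dimer or monomer–dimer–tetramer equilibrium model to obtain the dimerization KD.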

N1L (Vaccinia virus) [16] = biological target: N1L (Vaccinia virus) (UniProt Q49PX0); test: Binding affinity to Vaccinia virus recombinant N1L expressed in Escherichia coli BL21 (DE3) assessed as protein melting temperature at 71 uM by differential scanning calorimetry; conditions: Orthopoxvirus vaccinia; outline: as §3
N1L (Vaccinia virus) [17] = biological target: N1L (Vaccinia virus) (UniProt Q49PX0); test: Binding affinity to Vaccinia virus recombinant N1L expressed in Escherichia coli BL21 (DE3) assessed as effect on enthalpy of protein unfolding at 71 uM by differential scanning calorimetry; conditions: Orthopoxvirus vaccinia; outline: as §3

SMILES: COc1ccc(C(C)c2cc(OC)c(OC)c(OC)c2)cc1 (stereo not given)
- Activity (HT-1080): Non-toxic
- IC50 (N1L [1]): 5600 nM
- IC50 (N1L [2]): 5600 nM
- IC50 (N1L [3]): 6600 nM
- Activity [4]: Non-toxic
- selectivity ratio [5]: 50
- selectivity ratio [6]: 50

SMILES: Oc1cc(Cc2ccccc2)c(Cc2ccccc2)cc1O
- IC50 [7]: 4700 nM
- IC50 (N1L [1]): 900 nM
- IC50 (N1L [2]): 900 nM
- Tm (N1L (Vaccinia virus) [8]): 48.6 °C
- IC50 (N1L [3]): 1800 nM
- IC50 [9]: 600 nM
- Activity (N1L (Vaccinia virus) [10]): inactive
- IC50 (Bcl-2-like protein 1): 8500 nM

SMILES: COc1cc(C(=N\c2ccccc2)/C(=N/c2ccccc2)c2cc(OC)c(OC)c(OC)c2)cc(OC)c1OC
- IC50 (N1L [1]): 2400 nM
- IC50 (N1L [2]): 2400 nM
- IC50 (N1L [3]): 3500 nM

SMILES: COc1cc(C(c2ccc(O)c(OC)c2)c2ccc(O)c(OC)c2)ccc1O
- IC50 (N1L [1]): 8800 nM
- IC50 (N1L [2]): 8800 nM
- IC50 (N1L [3]): 12400 nM

SMILES: COc1ccc(/C(=N/c2ccc(C)cc2)c2ccccc2)cc1
- IC50 (N1L [1]): 1700 nM
- IC50 (N1L [3]): 1700 nM

SMILES: Oc1ccc(/C=N/c2ccccc2/N=C/c2ccc(O)c(O)c2)cc1O
- Activity (HT-1080): Non-toxic
- IC50 (N1L [1]): 1200 nM
- IC50 (N1L [2]): 1200 nM
- Tm (N1L (Vaccinia virus) [8]): 52.3 °C
- IC50 (N1L [3]): 1300 nM
- Activity (N1L (Vaccinia virus) [10]): inactive
- EC50 (Vaccinia virus [11]): 10900 nM
- Activity [4]: Non-toxic
- selectivity ratio [5]: 5.6
- selectivity ratio [6]: 5.6
- EC50 (Vaccinia virus [12]): 13200 nM

SMILES: Oc1ccc(/C=C/c2cc(O)cc(O)c2)cc1 [RESVERATROL]
- IC50 (N1L [1]): 21900 nM
- IC50 (N1L [3]): 21900 nM
- Tm (N1L (Vaccinia virus) [13]): 54.2 °C
- IC50 (Bcl-2-like protein 1): 190000 nM
- Activity (N1L (Vaccinia virus) [14]): inactive

SMILES: Oc1cc(C(c2ccccc2)c2ccccc2)c2ccccc2c1O
- Activity (N1L (Vaccinia virus) [15]): Active
- IC50 (N1L [1]): 600 nM
- IC50 (N1L [2]): 600 nM
- Tm (N1L (Vaccinia virus) [8]): 54.9 °C
- IC50 (N1L [3]): 1900 nM
- IC50 [9]: 1400 nM
- Activity (N1L (Vaccinia virus) [10]): inactive

SMILES: COc1cc(-c2ccc3cc(OC)c(OC)c(OC)c3c2)cc(OC)c1OC
- Activity (HT-1080): Non-toxic
- Activity (N1L (Vaccinia virus) [15]): Active
- IC50 (N1L [1]): 900 nM
- IC50 (N1L [2]): 900 nM
- Tm (N1L (Vaccinia virus) [8]): 56.3 °C
- IC50 (N1L [3]): 1600 nM
- IC50 [9]: 1700 nM
- Activity (N1L (Vaccinia virus) [10]): inactive
- EC50 (Vaccinia virus [11]): 16900 nM
- Activity [4]: Non-toxic
- EC50 (Vaccinia virus [12]): 13200 nM

SMILES: COc1ccc2ccccc2c1-c1c(O)ccc2ccccc12
- IC50 (N1L [1]): 1500 nM
- IC50 (N1L [2]): 1500 nM
- IC50 (N1L [3]): 3600 nM

SMILES: COc1cc(C(c2ccccc2)c2ccccc2)c2ccccc2c1O
- Tm (N1L (Vaccinia virus) [16]): 57.5 °C
- IC50 (N1L [1]): 1800 nM
- IC50 (N1L [2]): 1800 nM
- IC50 (N1L [3]): 2000 nM
- Activity (N1L (Vaccinia virus) [17]): inactive

SMILES: COc1ccc(CCc2cc(OC)c(O)c(OC)c2)cc1
- IC50 (N1L [1]): 5000 nM
- IC50 (N1L [2]): 5000 nM
- IC50 (N1L [3]): 7500 nM
- Tm (N1L (Vaccinia virus) [13]): 54.4 °C
- Activity (N1L (Vaccinia virus) [14]): inactive
